Measurements from ChEMBL document CHEMBL1140324, “Rational design of non-nucleoside, potent, and orally bioavailable adenosine deaminase inhibitors: predicting enzyme conformational change and metabolism” (J Med Chem, 2005).
Several values for one entry are separate records, joined by “and”; a condition that tells them apart may be missing. Equal values may be shown once.

What was measured:
Adenosine deaminase = molecular target: T1, Adenosine deaminase (Homo sapiens, UniProt P00813); experiment: Inhibitory concentration against adenosine deaminase
T1 sequence (P00813 whole entry): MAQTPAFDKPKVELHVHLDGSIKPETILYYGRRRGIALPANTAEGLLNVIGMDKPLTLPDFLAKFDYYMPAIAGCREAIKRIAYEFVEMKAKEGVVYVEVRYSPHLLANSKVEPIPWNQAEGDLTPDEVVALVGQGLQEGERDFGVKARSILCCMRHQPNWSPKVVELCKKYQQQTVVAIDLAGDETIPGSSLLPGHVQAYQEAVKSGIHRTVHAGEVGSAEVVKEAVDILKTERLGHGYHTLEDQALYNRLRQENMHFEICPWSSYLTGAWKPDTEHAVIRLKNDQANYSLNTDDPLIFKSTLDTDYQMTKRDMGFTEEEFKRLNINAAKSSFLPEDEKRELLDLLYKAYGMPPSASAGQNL

[1] = In vitro clearance in human liver microsomes; type: ADME, Microsome; details: read-out: Clearance
[2] = In vitro clearance in dog liver microsomes; type: ADME, Canis lupus familiaris, Microsome
[3] = In vitro clearance in rat liver microsomes; type: ADME, Microsome; details: read-out: Clearance
Mus musculus [4] = experiment: Antitumor activity (10 mg/kg, p.o., u.i.d.) expressed as median survival time is its ability to inhibit lymphoma U-937 tumor growth inoculated in mice; type: functional
In short: (§1)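 SCID mice bearing U-937 lymphoma. Inhibitor given orally as HCl salt, either once (u.i.d.) or twice (b.i.d.) daily, in combination with the antitumor nucleoside AraA. Read-out was median survival time in days, compared with an untreated control group and an AraA-alone arm (10 mg/kg).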

Mus musculus [5] = experiment: Antitumor activity (32 mg/kg, p.o., u.i.d.) expressed as median survival time is its ability to inhibit lymphoma U-937 tumor growth inoculated in mice; type: functional; in short: as §1
Rattus norvegicus [6] = species: Rattus norvegicus; experiment: Peroral dose showing antiinflammatory effect in adjuvant arthritis model in rats; type: functional; details: po
In short: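 Rat adjuvant arthritis model with oral dosing. Anti-inflammatory potency is reported as ED30 in mg/kg po.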

[7] = Oral bioavailability in dog (dose 10 mg/kg); type: ADME, organism-based, Canis lupus familiaris; details: in vivo
In short: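 Dogs dosed orally at 10 mg/kg (n = 2–3). Oral bioavailability was determined.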

[8] = Plasma half life (10 mg/kg, p.o.) in rat; type: ADME, organism-based; details: po
In short: (§2)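 Rats dosed orally at 10 mg/kg (n = 2–3). Cmax and t1/2 are taken from plasma. AUC covers 0–24 h. Bioavailability is the oral exposure parameter for the same dosing.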

[9] = Area under blood-concentration time curve after 10 mg/kg peroral dose in rat; type: ADME, organism-based; design: dose 10 mg/kg, route oral; details: in vivo, po; in short: as §2
[10] = Maximum plasma concentration after peroral administration of 10 mg/kg in rat; type: ADME, organism-based; design: dose 10 mg/kg, route oral; details: po; in short: as §2
[11] = (§3) Oral bioavailability in rat (dose 10 mg/kg); type: ADME, organism-based; details: in vivo; in short: as §2
Mus musculus [12] = experiment: Antitumor activity (10 mg/kg, p.o., b.i.d.) expressed as median survival time is its ability to inhibit lymphoma U-937 tumor growth inoculated in mice; type: functional; in short: as §1
Mus musculus [13] = experiment: Antitumor activity (32 mg/kg, p.o., b.i.d.) expressed as median survival time is its ability to inhibit lymphoma U-937 tumor growth inoculated in mice; type: functional; in short: as §1
Rattus norvegicus [14] = experiment: as §3; type: functional, organism-based; in short: as §2
Mus musculus [15] = experiment: Antitumor activity (10 mg/kg, p.o., b.i.d.) on lymphoma U-937 tumor growth inoculated in mice; type: functional; in short: as §1
Mus musculus [16] = experiment: Antitumor activity (2.5, i.p.) on lymphoma U-937 tumor growth inoculated in mice; type: functional
In short: (§4)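 SCID mouse U-937 lymphoma model. Pentostatin given intraperitoneally once daily. Efficacy read as median survival time in days, relative to a control group.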

Mus musculus [17] = experiment: Antitumor activity (0.25 mg/kg, i.p.) on lymphoma U-937 tumor growth inoculated in mice; type: functional; in short: as §4

Row | SMILES | IC50 (Adenosine deaminase) [nM] | Clearance [2] [mL/min/kg] | CLint scaled [3] [mL/min/kg] | ED30 (Rattus norvegicus [6]) [mg/kg] | half-life [8] [h] | AUC [9] [ng·h/mL] | Cmax [10] [ng/mL] | further results
1 | NC(=O)c1cn(C(CO)CCc2cccc3ccccc23)cn1 (configuration not stated) | 570 |  |  |  |  |  |  | 
2 | C[C@H](O)[C@@H](CCc1cccc2oc(-c3ccc(Cl)cc3)nc12)n1cnc(C(N)=O)c1 | 8.7 | 6.2 | 50 | 0.3 | 1.87 | 56200 | 14700 | CLint scaled [1]: 12 mL/min/kg; MST (Mus musculus [4]): 43 days; MST (Mus musculus [5]): 45.5 days; bioavailability [7]: 81%; bioavailability [11]: 86%
3 | NC(N)=Nc1nc(-c2ccc(CNc3nc4ccccc4[nH]3)s2)cs1 | 700 |  |  |  |  |  |  | 
4 | C[C@H](O)[C@@H](CCc1cccc(Cl)c1Cl)n1cnc(C(N)=O)c1 | 15 | 21 |  | 1.6 |  | 2110 | 1630 | MST (Mus musculus [12]): 34 days; MST (Mus musculus [13]): 42.5 days and 38 days
5 | C[C@H](O)[C@@H](CCc1cccc2nc(-c3ccc(Cl)cc3)oc12)n1cnc(C(N)=O)c1 |  | 6 | 131 | 0.6 | 3.45 | 29600 | 5580 | CLint scaled [1]: 34 mL/min/kg; bioavailability (Rattus norvegicus [14]): 52%; bioavailability [7]: 50%
6 | Cn1cc(CC[C@H](CO)n2cnc(C(N)=O)c2)c2cc(OCCCc3ccc(Cl)cc3)ccc21 | 6.7 |  | 643 |  | 1.09 | 260 | 210 | 
7 | C[C@H](O)[C@@H](CCc1cccc2ccccc12)n1cnc(C(N)=O)c1 | 16 | 30 |  |  |  | 1370 | 1250 | 
8 | Nc1ncnc2c1ncn2[C@@H]1O[C@H](CO)[C@@H](O)[C@@H]1O [VIDARABINE] |  |  |  |  |  |  |  | MST (Mus musculus [15]): 34 days
9 | OC[C@H]1O[C@@H](n2cnc3c2N=CNC[C@H]3O)C[C@@H]1O [PENTOSTATIN] |  |  |  |  |  |  |  | MST (Mus musculus [16]): 42.5 days; MST (Mus musculus [17]): 34 days
